In ChEMBL document CHEMBL1138530 (Antimicrob Agents Chemother, 2007):
Converted amounts (≈) assume the structure as drawn.

Experiments:
Homo sapiens [1] = assay: Tlag in HIV1 infected human at 150 mg, po; format: ADME, organism-based; conditions: in vivo
Outline: (§1)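 Single oral dose to HIV-infected adults, six per cohort; plasma sampled 0–48 h and days 3–24. Heparinized plasma, internal-standard spiked, acetonitrile-precipitated, assayed by reverse-phase LC-MS/MS (MRM 583.3→455.2); ranges 20.0–16,000 ng/ml (75 mg) or 100–60,000 ng/ml (150, 250 mg). Oral two-compartment linear model with absorption lag fit by maximum likelihood then Bayesian estimation.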

Homo sapiens [2] = assay: Effect of CD4 cell count in HIV1 infected human at 75 mg, po after 10 days; format: functional
Outline: (§2)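 CD4 cell count change from baseline 10 days after a single oral dose in HIV-infected adults (baseline CD4 >200 cells/mm3), six per cohort, placebo-controlled double-blind design; tested by dose and over time.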

[3] = tested on: Human immunodeficiency virus 1; assay: Antiviral activity against HIV1 infected in human assessed as number of new virions produced by infected CD4 cells at 250 mg, po; format: functional
Outline: (§3)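 Randomized, double-blind, placebo-controlled trial; HIV-infected adults (CD4 >200 cells/mm3, plasma viral load 5,000–250,000 copies/ml, no antiretrovirals ≥4 weeks), six per cohort, single oral dose. Plasma HIV RNA sampled predose through day 24. Viral-dynamic model (uninfected/infected CD4, virus; Hill-type inhibition of new infection by plasma concentration) fit by maximum likelihood then Bayesian estimation, pharmacokinetic parameters held fixed.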

[4] = tested on: Human immunodeficiency virus 1; assay: Antiviral activity against HIV1 infected in human assessed as inhibition of viral replication at 75 mg, po; format: functional, organism-based; outline: as §3
[5] = tested on: Human immunodeficiency virus 1; assay: Antiviral activity against HIV1 infected in human assessed as death rate constant of infected CD4 cells at 150 mg, po; format: functional
Outline: (§4)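 Randomized, double-blind, placebo-controlled trial in HIV-infected adults (CD4 >200 cells/mm3, plasma viral load 5,000–250,000 copies/ml, off antiretrovirals ≥4 weeks), six per cohort, single oral dose. Plasma drug levels measured by LC-MS/MS; HIV RNA sampled to day 24. Parameters from a viral-dynamic model (Hill-type inhibition of new CD4 infection) fit per subject by maximum likelihood then Bayesian estimation; reported as mean (%CV).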

[6] = tested on: Human immunodeficiency virus 1; assay: Antiviral activity against HIV1 infected in human assessed as maximum rate of viral replication measured as logarithmic viral copies at 250 mg, po; format: functional; outline: as §3
Homo sapiens [7] = assay: Tlag in HIV1 infected human at 75 mg, po; format: ADME, organism-based; conditions: in vivo; outline: as §1
[8] = tested on: Human immunodeficiency virus 1; assay: Antiviral activity against HIV1 infected in human assessed as growth/production of uninfected CD4 cells at 150 mg, po; format: functional; outline: as §3
Homo sapiens [9] = assay: Toxicity in HIV1 infected human assessed as incidence of adverse effect at 75 to 250 mg, po; format: organism-based; conditions: in vivo
Outline: (§5)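 Safety monitoring of HIV-infected adults given a single oral dose or placebo (randomized, double-blind, six per cohort), followed to day 24 for adverse events, serious adverse events and deaths.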

[10] = tested on: Human immunodeficiency virus 1; assay: Antiviral activity against HIV1 infected in human assessed as inhibition of viral replication at 250 mg, po; format: functional, organism-based; outline: as §3
[11] = tested on: Human immunodeficiency virus 1; assay: Antiviral activity against HIV1 infected in human assessed as death rate constant of infected CD4 cells at 250 mg, po; format: functional; outline: as §4
[12] = tested on: Human immunodeficiency virus 1; assay: Antiviral activity against HIV1 infected in human assessed as rate at which virus infects CD4 cells at 150 mg, po; format: functional; outline: as §3
Homo sapiens [13] = assay: Distributional clearance in HIV1 infected human at 75 mg, po; format: ADME, organism-based; conditions: in vivo; outline: as §1
[14] = tested on: Human immunodeficiency virus 1; assay: Antiviral activity against HIV1 infected in human assessed as logarithmic reduction in HIV RNA copies at 75 mg, po relative to baseline; format: functional
Outline: (§6)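 Randomized, double-blind, placebo-controlled single oral dose in HIV-infected adults (CD4 >200 cells/mm3, viral load 5,000–250,000 copies/ml, off therapy ≥4 weeks), six per cohort. Plasma HIV RNA at screening, predose, 6–48 h and days 3–24; maximum observed log10 drop from baseline per patient, averaged by dose, compared by ANOVA.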

[15] = tested on: Human immunodeficiency virus 1; assay: Antiviral activity against HIV1 infected in human assessed as maximum rate of viral replication measured as logarithmic viral copies at 150 mg, po; format: functional; outline: as §3
[16] = Half life in HIV1 infected human at 150 mg, po; format: ADME, organism-based; conditions: in vivo; outline: as §1
[17] = tested on: Human immunodeficiency virus 1; assay: Antiviral activity against HIV1 infected in human assessed as clearance rate of virions at 75 mg, po; format: functional; outline: as §3
Homo sapiens [18] = assay: Effect of CD4 cell count in HIV1 infected human at 250 mg, po after 10 days; format: functional; outline: as §2
[19] = tested on: Human immunodeficiency virus 1; assay: Antiviral activity against HIV1 infected in human assessed as logarithmic reduction in HIV RNA copies at 150 mg, po relative to baseline; format: functional; outline: as §6
[20] = Apparent oral clearance in HIV1 infected human at 150 mg, po; format: ADME, organism-based; conditions: in vivo; outline: as §1
Plasma = assay: Stability in human plasma; format: ADME, cell-free
[21] = tested on: Human immunodeficiency virus 1; assay: Antiviral activity against HIV1 infected in human assessed as number of new virions produced by infected CD4 cell at 150 mg, po; format: functional; outline: as §3
Homo sapiens [22] = assay: Tlag in HIV1 infected human at 250 mg, po; format: ADME, organism-based; conditions: in vivo; outline: as §1
[23] = tested on: Human immunodeficiency virus 1; assay: Antiviral activity against HIV1 infected in human assessed as number of new virions produced by infected CD4 cell at 75 mg, po; format: functional; outline: as §3
[24] = Half life in po dosed human; format: ADME, organism-based; conditions: in vivo
[25] = tested on: Human immunodeficiency virus 1; assay: Antiviral activity against HIV1 infected in human assessed as clearance rate of virions at 250 mg, po; format: functional; outline: as §3
[26] = tested on: Human immunodeficiency virus 1; assay: Antiviral activity against HIV1 infected in human assessed as maximum rate of viral replication measured as logarithmic viral copies at 75 mg, po; format: functional; outline: as §3
[27] = tested on: Human immunodeficiency virus 1; assay: Antiviral activity against HIV1 infected in human assessed as clearance rate of virions at 150 mg, po; format: functional; outline: as §3
[28] = tested on: Human immunodeficiency virus 1; assay: Antiviral activity against HIV1 infected in human assessed as death rate constant of uninfected CD4 cells at 250 mg, po; format: functional; outline: as §4
[29] = tested on: Human immunodeficiency virus 1; assay: Antiviral activity against HIV1 infected in human assessed as rate at which virus infects CD4 cells at 250 mg, po; format: functional; outline: as §3
[30] = tested on: Human immunodeficiency virus 1; assay: Antiviral activity against HIV1 assessed as inhibition of release of CA/p24 from CA-SP1/p25 at 37.8 nM by MAGI assay; format: functional; conditions: Human immunodeficiency virus 1, MAGI
[31] = tested on: Human immunodeficiency virus 1; assay: Antiviral activity against HIV1 infected in human assessed as death rate constant of uninfected CD4 cells at 150 mg, po; format: functional; outline: as §4
[32] = tested on: Human immunodeficiency virus 1; assay: Antiviral activity against HIV1 infected in human assessed as death rate constant of uninfected CD4 cells at 75 mg, po; format: functional; outline: as §4
[33] = Apparent oral clearance in HIV1 infected human at 75 mg, po; format: ADME, organism-based; conditions: in vivo; outline: as §1
Homo sapiens [34] = assay: Distributional clearance in HIV1 infected human at 250 mg, po; format: ADME, organism-based; conditions: in vivo; outline: as §1
[35] = Half life in HIV1 infected human at 250 mg, po; format: ADME, organism-based; conditions: in vivo; outline: as §1
[36] = tested on: Human immunodeficiency virus 1; assay: Antiviral activity against HIV1 infected in human assessed as logarithmic reduction in HIV RNA copies at 250 mg, po relative to baseline; format: functional; outline: as §6
[37] = tested on: Human immunodeficiency virus 1; assay: Antiviral activity against HIV1 infected in human assessed as growth/production of uninfected CD4 cells at 75 mg, po; format: functional; outline: as §3
Homo sapiens [38] = assay: Toxicity in HIV1 infected human assessed as mortality at 75 to 250 mg, po; format: organism-based; conditions: in vivo; outline: as §5
Homo sapiens [39] = assay: Effect of CD4 cell count in HIV1 infected human at 150 mg, po after 10 days; format: functional; outline: as §2
[40] = tested on: Human immunodeficiency virus 1; assay: Antiviral activity against HIV1 infected in human assessed as inhibition of viral replication at 150 mg, po; format: functional, organism-based; outline: as §3
[41] = Half life in HIV1 infected human at 75 mg, po; format: ADME, organism-based; conditions: in vivo; outline: as §1
[42] = tested on: Human immunodeficiency virus 1; assay: Antiviral activity against HIV1 infected in human assessed as rate at which virus infects CD4 cells at 75 mg, po; format: functional; outline: as §3
[43] = tested on: Human immunodeficiency virus 1; assay: Antiviral activity against HIV1 infected in human assessed as death rate constant of infected CD4 cells at 75 mg, po; format: functional; outline: as §4
[44] = Apparent oral clearance in HIV1 infected human at 250 mg, po; format: ADME, organism-based; conditions: in vivo; outline: as §1
[45] = tested on: Human immunodeficiency virus 1; assay: Antiviral activity against HIV1 infected in human assessed as growth/production of uninfected CD4 cells at 250 mg, po; format: functional; outline: as §3
Homo sapiens [46] = assay: Distributional clearance in HIV1 infected human at 150 mg, po; format: ADME, organism-based; conditions: in vivo; outline: as §1

Question: What does the source list for C=C(C)[C@@H]1CC[C@]2(C(=O)O)CC[C@]3(C)[C@H](CC[C@@H]4[C@@]5(C)CC[C@H](OC(=O)CC(C)(C)C(=O)O)C(C)(C)[C@@H]5CC[C@]43C)[C@@H]12 [BEVIRIMAT]?
Answer: Tlag (Homo sapiens [1]): 0.2 h; Activity (Homo sapiens [2]): -15; Activity [3]: 80.2; EC50 [4]: 1.19 ng/mL (≈ 2.03 nM); Activity [5]: 0.017 h⁻¹; Activity [6]: 4.46 mL⁻¹; Tlag (Homo sapiens [7]): 0.18 h; Activity [8]: 1340 mL/h; Activity (Homo sapiens [9]): Non-toxic; EC50 [10]: 0.55 ng/mL (≈ 0.94 nM); Activity [11]: 0.007 h⁻¹; Activity [12]: 0.028 h⁻¹; CLd (Homo sapiens [13]): 0.48 L/h; Activity [14]: -0.14 mL⁻¹; Activity [15]: 4.59 mL⁻¹; half-life [16]: 2.3 days; Activity [17]: 0.008 h⁻¹; Activity (Homo sapiens [18]): 104; Activity [19]: -0.47 mL⁻¹; CL/F [20]: 2.67 mL/min; Stability (Plasma): 95 days; Activity [21]: 126; Tlag (Homo sapiens [22]): 0.15 h; Activity [23]: 137.8; half-life [24]: 2.29 days; Activity [25]: 0.024 h⁻¹; Activity [26]: 5.13 mL⁻¹; Activity [27]: 0.071 h⁻¹; Activity [28]: 0.0016 h⁻¹; Activity [29]: 0.0349 h⁻¹; inhibition at 0.0378 µM [30]: 90%; Activity [31]: 0.0012 h⁻¹; Activity [32]: 0.0031 h⁻¹; CL/F [33]: 2.83 mL/min; CLd (Homo sapiens [34]): 0.45 L/h; half-life [35]: 2.59 days; Activity [36]: -0.46 mL⁻¹; Activity [37]: 320.7 mL/h; Activity (Homo sapiens [38]): Non-toxic; Activity (Homo sapiens [39]): 121; EC50 [40]: 0.35 ng/mL (≈ 0.598 nM); half-life [41]: 2.66 days; Activity [42]: 0.14 h⁻¹; Activity [43]: 0.013 h⁻¹; CL/F [44]: 2.83 mL/min; Activity [45]: 1856.6 mL/h; CLd (Homo sapiens [46]): 0.48 L/h
